Data set [1] has as its system Jurkat. Kind of data set: Induction of DNA modifying activity in human Jurkat cells assessed as increase in DNA-protein crosslink at 100 uM under aerobic condition by K-SDS assay (reference value: 4.5. +/- 1.5%). Format: cell-based. Put shortly:
(§1)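 Jurkat cells (2 x 10^5) treated 1.5 h at 37 °C in complete RPMI-1640, aerobic or in sealed 95% N2/5% CO2 chamber. Lysed in 2% SDS/Tris pH 7.5; KCl precipitation, three 65 °C wash rounds, proteinase K 55 °C 3 h. Protein-linked and free DNA quantified by SYBR Green against standard; %DPC = linked/(linked+free) x100. Mean ± SEM, three experiments (n=9).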

Data set [2] relates to Jurkat. The data set can be described thus: Antiproliferative activity against human Jurkat T cells after 48 hrs by resazurin reduction assay. It counts as functional, cell-based. Put shortly:
(§2)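 Cells seeded at 8,000/well; adherent lines trypsinized and given 24 h at 37 °C in 5% CO2 before drug, media replaced with drug dilutions or vehicle. Drug exposure 48 h, then 0.1% resazurin added for 4-24 h. Fluorescence 530/590 nm, expressed as % of untreated, and IC50 from log(inhibitor) vs response fit. Mean ± SEM, ≥3 independent experiments, ≥3 wells each.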

For data set [3], the system named is Jurkat. Kind of data set: Induction of DNA modifying activity in human Jurkat cells assessed as tail extent moments at 10 uM under aerobic condition by alkaline comet assay in presence of 100 uM H2O2. Put shortly:
(§3)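 Jurkat cells at 1 x 10^5/mL were exposed to drug or PBS for 1 h at 37 °C in 5% CO2 (hypoxic arm in an N2/CO2 chamber). They then received 100 µM H2O2 in PBS for 20 min at 4 °C. Cells were embedded in agarose and lysed overnight, unwound at pH >13 for 20 min, electrophoresed at 20 V for 30 min at 4 °C, and stained with SYBR Green. Tail extent moment (tail length x tail DNA) was measured from ≥50 cells over two experiments.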

The subject of the next data set is HuT78. Kind of data set: Antiproliferative activity against human HUT78 cells after 48 hrs by resazurin reduction assay. It counts as functional, cell-based. The following applies: HuT78, 48 h. Put shortly:
as §2
(In general: Resazurin is reduced to fluorescent resorufin, in cell work by metabolically active cells.)

A further data set concerns HeLa. Kind of data set: Antiproliferative activity against human HeLa cells after 48 hrs by resazurin reduction assay. Format: functional, cell-based. Put shortly: as §2
A short description of data set [4]: Stability of the compound in DMEM media assessed as compound remaining at 213 uM after 2 hrs by HPLC analysis. It counts as physicochemical. The note with it: read-out: Stability.
Data set [5] concerns Jurkat. Kind of data set: Induction of DNA modifying activity in human Jurkat cells assessed as increase in H2O2-induced DNA strand break at 10 uM under aerobic condition by alkaline comet assay in presence of H2O2. Format: cell-based. Put shortly:
as §3

Data set [6] can be described thus: Stability of the compound in DMEM media assessed as compound remaining at 213 uM after 0.5 hrs by HPLC analysis. It counts as physicochemical. The note with it: read-out: Stability.
The subject of data set [7] is Jurkat. The data set can be described thus: Induction of DNA modifying activity in human Jurkat cells assessed as tail extent moments at 10 uM under hypoxic condition by alkaline comet assay in presence of 100 uM H2O2. Put shortly: as §3
The test system of data set [8] is Jurkat. Kind of data set: Induction of DNA modifying activity in human Jurkat cells assessed as increase in amount of crosslink DNA at 10 uM for 1 hr under aerobic condition by Hoechst-33342 staining based fluorescence assay. Put shortly: (§4)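 Jurkat cells (~5-6 x 10^6) were exposed to drug or PBS for 1 h (aerobic, or in a sealed 95% N2/5% CO2 chamber) before DNA isolation. DNA (3,750 ng) was mixed with Hoechst 33342 in 0.5x TE, ex/em 360/460 nm, read before and after 5 min at 96-98 °C, 5 min ice, and 5 min room temperature. Crosslinked fraction was taken against a dye-only control and converted to crosslinks/fragment = -ln(1-X). Two isolations, each in triplicate.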

Data set [9] can be described thus: Stability of the compound in DMEM media assessed as compound remaining at 213 uM after 1 hr by HPLC analysis. The following applies: read-out: Stability. Format: physicochemical.
A further data set concerns T47D. The data set can be described thus: Antiproliferative activity against human T47D cells after 48 hrs by resazurin reduction assay. Format: functional, cell-based. Put shortly:
as §2

Another data set deals with HepG2. Kind of data set: Antiproliferative activity against human HepG2 cells after 48 hrs by resazurin reduction assay. It counts as functional, cell-based. The following applies: HepG2, 48 h. Put shortly: as §2
A short description of data set [10]: Stability of the compound in DMEM media assessed as compound remaining at 213 uM after 1.5 hrs by HPLC analysis. It counts as physicochemical. The following applies: read-out: Stability.
For a further data set, the system named is HL-60. The data set can be described thus: Antiproliferative activity against human HL60 cells after 48 hrs by resazurin reduction assay. It counts as functional, cell-based. The following applies: HL-60, 48 h. Put shortly:
as §2

Data set [11] deals with Jurkat. Kind of data set: Induction of DNA modifying activity in human Jurkat cells assessed as DNA-protein crosslink at 100 uM under hypoxic condition by K-SDS assay. It counts as cell-based. Put shortly: as §1
Data set [12] has as its system Jurkat. The data set can be described thus: Antiproliferative activity against human Jurkat T cells in hypoxic condition after 48 hrs by resazurin reduction assay. Format: functional, cell-based. Put shortly: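 Jurkat cells held in a chamber purged 15 min with 95% N2/5% CO2, sealed, and incubated 1 h at 37 °C. Drug was diluted in N2/CO2-sparged PBS and added, then the chamber was purged again for 15 min and kept sealed at 37 °C for the assay. Resazurin readout was 530/590 nm, with IC50 from log(inhibitor) vs response fit.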

Data set [13] relates to Jurkat. The data set can be described thus: Induction of DNA modifying activity in human Jurkat cells assessed as increase in amount of crosslink DNA at 10 uM for 1 hr under hypoxic condition by Hoechst-33342 staining based fluorescence assay. Put shortly:
as §4

A short description of data set [14]: Stability of the compound in DMEM media assessed as compound remaining at 250 uM after 2 hrs by HPLC analysis. The note with it: read-out: Stability. Format: physicochemical. Put shortly:
(§5)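 Stock in DMSO added to DMEM with 10% FBS and pen/strep to 250 µM final, then filtered. Injected every 15 min onto a phenyl column with detection at 254 and 480 nm. Mobile phase was acetonitrile (A) and pH 7.2 Tris (B) at 1.0 mL/min, 15 min gradient from 30% A to 70% A.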

A short description of data set [15]: Stability of the compound in methanol assessed as retention time by HPLC analysis. It counts as physicochemical.
A short description of data set [16]: Stability of the compound in DMEM media assessed as compound remaining at 250 uM after 49 hrs by HPLC analysis. It counts as physicochemical. The following applies: read-out: Stability. Put shortly:
as §5

Data set [17] can be described thus: Stability of the compound in DMEM media assessed as compound remaining at 250 uM after 7 hrs by HPLC analysis. Format: physicochemical. The note with it: read-out: Stability. Put shortly: as §5
The nature of data set [18]: Stability of the compound in DMEM media assessed as compound remaining at 250 uM after 5 hrs by HPLC analysis. Format: physicochemical. The note with it: read-out: Stability. Put shortly:
as §5

Active and inactive are the calls of the source. The calls are words filed in the database; no cut-off is given here.

A word on the IC50: it is the concentration that gives 50% inhibition. As to `CN1[C@@H]2c3c(COC(N)=O)c4c(n3C[C@@H]21)C(=O)C=CC4=O` (some centres undefined), the Activity worked out at 17% in the data set with Jurkat [1], 0.49 in the data set with Jurkat [3] and 3.6 in the data set on Jurkat [7]. Moreover, the IC50 with Jurkat [2] is 4160 nM; in the data set with HuT78 it was 131 nM; in the data set on HeLa, 6210 nM; in the data set with T47D, 9290 nM; with HepG2, 7870 nM; with HL-60, 2030 nM. In the data set with Jurkat [12], this compound showed an IC50 of 3960 nM. In addition, the remaining at 2 h, 213 µM in data set [4] was 8%. Besides, the outcome in the data set on Jurkat [5] and in the data set on Jurkat [8] was Active. Moreover, the remaining at 0.5 h, 213 µM in data set [6] was found to be 50%. In addition, the remaining at 1 h, 213 µM in [9] came out at 25%. Besides, the remaining at 1.5 h, 213 µM in [10] was 14%. Besides, the outcome in the data set with Jurkat [11] was inactive.

`CO[C@@]12[C@H](COC(N)=O)C3=C(C(=O)C(C)=C(N)C3=O)N1C[C@@H]1N[C@@H]12` [MITOMYCIN]: the Activity in the data set with Jurkat [1] amounted to 7.8%; in the data set with Jurkat [3], 96; in the data set on Jurkat [7] it was 87. Moreover, the IC50 turned out to be 578 nM in the data set with Jurkat [2]; 66 nM with HuT78; 1870 nM in the data set with HeLa; 17000 nM in the data set with T47D; 2940 nM with HepG2; 410 nM in the data set with HL-60. Further, the IC50 with Jurkat [12] was 303 nM. Also, the outcome in the data set on Jurkat [8] and in the data set with Jurkat [13] was Active. Besides, in the data set on Jurkat [11], the result was inactive.

`CC1=CC(=O)c2c(COC(N)=O)c3n(c2C1=O)C[C@H]1[C@@H]3N1C` (some centres undefined): the Activity in the data set with Jurkat [1] stood at 17%; with Jurkat [3], 0.26; in the data set on Jurkat [7], 0.32; with Jurkat [8] it was 0.55; in the data set on Jurkat [13] it was 0.51; with Jurkat [11], 41.9%. Further, the remaining at 2 h, 250 µM in data set [14] amounted to 89%. In addition, the IC50 with Jurkat [2] was 8 nM; in the data set on HuT78, 24 nM; in the data set with HeLa, 525 nM; in the data set with T47D, 225 nM; in the data set on HepG2 it was 342 nM; in the data set with HL-60, 30 nM. The IC50 with Jurkat [12] stood at 4 nM. For the same compound, the outcome in the data set on Jurkat [5] was Active. Moreover, the Retention_time in data set [15] came out at 3.6 min. Further, in [16], the remaining at 49 h, 250 µM was 18%. Also, the remaining at 7 h, 250 µM in data set [17] worked out at 72%. The remaining at 5 h, 250 µM in data set [18] is 78%.

The record behind these values is ChEMBL document CHEMBL3627673, “Modification of cellular DNA by synthetic aziridinomitosenes” (Bioorg Med Chem, 2015).
